# Experimental data of several laboratories.
# Lines come from different studies, so protocols differ.
# Target: Serine/threonine-protein kinase N2 (PKN2, Homo sapiens, UniProt Q16513)
Structure (SMILES),assay,conditions,remaining binding
FC(F)(F)Oc1cccc(-c2cnc3ccc(-c4ccncc4)nn23)c1,"cell-free assay, competition with immobilised ligand",5 µM,91%
O=C(Nc1c[nH]nc1C(=O)NC1CCNCC1)c1cc(F)cc(F)c1,"binding, competition with immobilised ligand",1 µM,100%
CCN1CCN(Cc2ccc(C(=O)Nc3ccc(C)c(Oc4ccc5c(c4)CC(=O)N5)c3)cc2C(F)(F)F)CC1,"binding, competition with immobilised ligand",1 µM,100%
C[C@H]1CCN(c2nccc(-c3cnn4ncccc34)n2)C1,binding,1 µM,95%
CC(=O)Nc1c(C(C)=O)c(=O)n(C)c2nc(-c3ccc(Cl)cc3Cl)c(-c3ccc(Cl)cc3)cc12,"cell-free assay, competition with immobilised ligand",1 µM,100%
Cc1cnc(Nc2ccc(C(=O)N3CCC(N4CCCC4)CC3)cc2)nc1-c1cc2ccccc2s1,"binding, competition with immobilised ligand",1 µM,21%
O=C1NC(c2ccccn2)Sc2ccccc21 (stereo not shown),"cell-free assay, competition with immobilised ligand",1 µM,100%
COc1ncc2cc3ccccc3nc2c1C#N,"cell-free assay, competition with immobilised ligand",5 µM,80%
C[C@H](c1ccc(F)cc1)N(Cc1cccc(C(=O)O)c1)C(=O)c1cnc2ccccc2c1,"cell-free assay, competition with immobilised ligand",1 µM,86%
N[C@H]1CCN(c2nccc(-c3cnn4ncccc34)n2)C1,binding,1 µM,71%
COc1cnc(Nc2cccc(S(N)(=O)=O)c2)nc1N1CCN(c2ccccc2)C(=O)C1,"binding, competition with immobilised ligand",1 µM,100%
C=CC(=O)N1CCC(C(=O)NCC(=O)N2CCN(c3nc(-c4cnc(N)nc4C(F)F)nc(N4CCOCC4)n3)CC2)CC1,"binding, competition with immobilised ligand",1 µM,84%
O=C(NCCCN1CCOCC1)c1ccc(Nc2nccc(-c3cc4ccccc4s3)n2)cc1,"binding, competition with immobilised ligand",1 µM,53%
COc1ccnn2ncc(-c3ccnc(N(C)C)n3)c12,binding,1 µM,87%
C[C@@H](c1ccc(-n2cnc3c(N)ncnc32)cc1)N1CCc2nn(C)c(Cc3ccccc3)c2C1=O,"binding, competition with immobilised ligand",0.1 µM,84%
CN(CCCC(F)(F)F)c1nccc(-c2cnn3ncccc23)n1,binding,1 µM,74%
CN(C)C(=O)Cn1cc(-c2nc(C3(c4ccc(-c5cnc(N)nc5)cc4)CC3)no2)cn1,"cell-free assay, competition with immobilised ligand",1 µM,77%
CN(C)c1ncc(F)c(-c2cnn3ncccc23)n1,binding,1 µM,100%
C[C@@H]1CN(c2cc(-c3n[nH]c4ccc(OC5(C)CC5)cc34)ncn2)C[C@H](C)O1,"cell-free assay, competition with immobilised ligand",0.1 µM,89%
O=C(c1ccc(Nc2ncc(Cl)c(-c3ccc(Cl)s3)n2)cc1)N1CCC(N2CCCC2)CC1,"binding, competition with immobilised ligand",1 µM,56%
CC1CCCN1c1nccc(-c2cnn3ncccc23)n1 (stereo not shown),binding,1 µM,89%
Cc1nc(C2CCN(C(=O)c3ccc(OC(F)(F)F)cc3N)CC2)c2ncc(N3CCN(C)CC3)cc2n1,"cell-free assay, competition with immobilised ligand",1 µM,100%
